Assay [1] deals with T1, DNA repair protein RAD51 homolog 1 (Homo sapiens, UniProt Q06609).
T1 sequence (Q06609 whole entry): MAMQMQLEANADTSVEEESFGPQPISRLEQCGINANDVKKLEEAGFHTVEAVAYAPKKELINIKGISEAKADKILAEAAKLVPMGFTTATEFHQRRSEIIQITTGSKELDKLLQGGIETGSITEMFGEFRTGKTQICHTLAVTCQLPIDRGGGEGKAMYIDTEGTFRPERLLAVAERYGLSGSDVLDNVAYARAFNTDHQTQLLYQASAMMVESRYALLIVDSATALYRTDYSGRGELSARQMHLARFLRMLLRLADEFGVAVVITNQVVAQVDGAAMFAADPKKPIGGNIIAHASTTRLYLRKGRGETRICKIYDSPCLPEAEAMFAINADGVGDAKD
Kind of assay: Inhibition of human N-terminal 6-histidine/Avi-tagged recombinant RAD51 expressed in Escherichia coli BL21(DE3) assessed as D-loop formation using 5'-32P-labeled 90-mer ssDNA as substrate preincubated for 10 mins followed by substrate addition with subsequent incubation with substrate for 5 mins measured after 20 mins in presence of supercoiled pRS306 dsDNA by agarose gel electrophoresis.

Assay [2] has as its target T1, DNA repair protein RAD51 homolog 1. Kind of assay: Inhibition of Escherichia coli BL21(DE3) expressing human N-terminal 6-histidine/Avi-tagged RAD51 binding to 5'-Alexa488-oligo-dT45 ssDNA preincubated for 40 mins followed by substrate addition measured after 40 mins by fluorescence polarization based microplate method. Summed up:
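Human RAD51 preincubated with compound in DMSO at 37 °C for 40 min, then 5'-Alexa488-oligo-dT45 added and incubated another 40 min at 37 °C. Buffer: 20 mM HEPES pH 7.5, 2 mM ATP, 10 mM MgCl2, 0.1 mM TCEP. IC50 from least-squares dose–response fits with standard error.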
A general note: Fluorescence polarisation rises when a labelled molecule tumbles more slowly, as on binding a larger partner.

Usually IC50 stands for the midpoint of a concentration-inhibition curve. Turning to `COc1ccc2c(c1)NC(c1ccc(N(C)C)cc1)c1cccn1-2` (configuration not stated), the IC50 in assay [1] and in assay [2] was over 100 µM throughout.

The record behind these values is BindingDB's records for doi:10.1021/acs.jmedchem.5b01762 (University of Illinois At Chicago, 2016).
